Broadly, the IC50 is the concentration at which inhibition is half-maximal.

The values below come from ChEMBL document CHEMBL2380284, “X-ray crystal structures of the Escherichia coli RNA polymerase in complex with benzoxazinorifamycins” (J Med Chem, 2013).

Each structure is given as a SMILES string.

The target of assay [1] is DNA-directed RNA polymerase subunit beta (Escherichia coli O127:H6 (strain E2348/69 / EPEC), UniProt B7UPE2, H526Y). In words: Inhibition of rifamycin-resistant Escherichia coli RNA polymerase H526Y mutant after 10 mins by rolling circle transcription assay in presence of DNA nanocircle template NC45.
Assay [2] deals with DNA-directed RNA polymerase subunit beta (Escherichia coli O127:H6 (strain E2348/69 / EPEC), UniProt B7UPE2, D516V). In words: Inhibition of rifamycin-resistant Escherichia coli RNA polymerase D516V mutant after 10 mins by rolling circle transcription assay in presence of DNA nanocircle template NC45.
A short description of assay [3]: Inhibition of wild type Escherichia coli RNA polymerase after 10 mins by rolling circle transcription assay in presence of DNA nanocircle template NC45. The method in brief: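 Wild-type core enzyme (10 nM final), Ni-NTA purified, with compound at 1.56-100 or 3.12-200 nM, held 10 min at 37 °C in Tris-HCl pH 8.0 buffer with KCl, MgCl2, Triton X-100, DTT and RNase inhibitor. Transcription on 80 nM NC45 circle was started with NTPs (500 µM each). Each compound run in duplicate; IC50 by nonlinear four-parameter logistic regression.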

Assay [4] can be described thus: Inhibition of wild type Mycobacterium tuberculosis RNA polymerase after 10 mins by rolling circle transcription assay in presence of DNA nanocircle template NC45.

DNA-directed RNA polymerase subunit beta (Escherichia coli O127:H6 (strain E2348/69 / EPEC), UniProt B7UPE2, D516V), sequence (B7UPE2 whole entry D516V): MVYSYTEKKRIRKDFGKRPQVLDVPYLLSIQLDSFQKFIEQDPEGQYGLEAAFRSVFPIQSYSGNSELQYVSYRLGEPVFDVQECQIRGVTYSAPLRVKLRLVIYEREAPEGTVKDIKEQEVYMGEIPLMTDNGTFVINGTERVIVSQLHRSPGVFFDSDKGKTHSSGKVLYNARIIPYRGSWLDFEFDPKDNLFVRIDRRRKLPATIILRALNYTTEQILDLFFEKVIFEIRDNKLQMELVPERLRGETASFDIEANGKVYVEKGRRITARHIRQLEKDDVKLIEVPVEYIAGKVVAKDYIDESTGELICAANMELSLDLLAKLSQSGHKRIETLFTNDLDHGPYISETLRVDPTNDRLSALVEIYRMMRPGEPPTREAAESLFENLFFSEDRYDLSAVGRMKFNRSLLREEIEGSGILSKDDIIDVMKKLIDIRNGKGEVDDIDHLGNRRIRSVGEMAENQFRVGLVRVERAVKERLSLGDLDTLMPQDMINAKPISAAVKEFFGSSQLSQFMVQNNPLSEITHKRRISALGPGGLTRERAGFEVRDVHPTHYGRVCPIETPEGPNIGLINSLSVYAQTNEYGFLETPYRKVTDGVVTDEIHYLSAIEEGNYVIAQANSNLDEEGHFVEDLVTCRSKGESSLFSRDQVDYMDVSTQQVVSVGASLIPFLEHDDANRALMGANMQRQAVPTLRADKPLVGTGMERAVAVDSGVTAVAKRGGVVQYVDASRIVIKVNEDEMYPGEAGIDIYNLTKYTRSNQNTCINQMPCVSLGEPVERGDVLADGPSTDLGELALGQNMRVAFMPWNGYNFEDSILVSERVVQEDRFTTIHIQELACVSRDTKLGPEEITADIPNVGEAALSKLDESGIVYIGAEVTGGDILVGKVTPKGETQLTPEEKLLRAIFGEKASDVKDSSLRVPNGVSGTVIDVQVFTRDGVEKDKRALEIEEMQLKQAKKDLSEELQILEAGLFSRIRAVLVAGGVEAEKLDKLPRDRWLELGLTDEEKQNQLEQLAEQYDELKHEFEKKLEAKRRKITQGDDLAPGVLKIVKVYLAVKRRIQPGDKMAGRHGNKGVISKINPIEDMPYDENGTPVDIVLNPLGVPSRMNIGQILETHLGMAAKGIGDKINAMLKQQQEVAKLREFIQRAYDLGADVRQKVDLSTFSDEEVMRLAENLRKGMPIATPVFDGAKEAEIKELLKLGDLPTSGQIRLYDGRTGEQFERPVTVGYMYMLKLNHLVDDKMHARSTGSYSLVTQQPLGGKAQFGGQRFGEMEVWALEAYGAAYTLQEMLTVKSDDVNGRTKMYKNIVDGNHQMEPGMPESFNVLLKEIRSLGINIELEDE
DNA-directed RNA polymerase subunit beta (Escherichia coli O127:H6 (strain E2348/69 / EPEC), UniProt B7UPE2, H526Y), sequence (B7UPE2 whole entry H526Y): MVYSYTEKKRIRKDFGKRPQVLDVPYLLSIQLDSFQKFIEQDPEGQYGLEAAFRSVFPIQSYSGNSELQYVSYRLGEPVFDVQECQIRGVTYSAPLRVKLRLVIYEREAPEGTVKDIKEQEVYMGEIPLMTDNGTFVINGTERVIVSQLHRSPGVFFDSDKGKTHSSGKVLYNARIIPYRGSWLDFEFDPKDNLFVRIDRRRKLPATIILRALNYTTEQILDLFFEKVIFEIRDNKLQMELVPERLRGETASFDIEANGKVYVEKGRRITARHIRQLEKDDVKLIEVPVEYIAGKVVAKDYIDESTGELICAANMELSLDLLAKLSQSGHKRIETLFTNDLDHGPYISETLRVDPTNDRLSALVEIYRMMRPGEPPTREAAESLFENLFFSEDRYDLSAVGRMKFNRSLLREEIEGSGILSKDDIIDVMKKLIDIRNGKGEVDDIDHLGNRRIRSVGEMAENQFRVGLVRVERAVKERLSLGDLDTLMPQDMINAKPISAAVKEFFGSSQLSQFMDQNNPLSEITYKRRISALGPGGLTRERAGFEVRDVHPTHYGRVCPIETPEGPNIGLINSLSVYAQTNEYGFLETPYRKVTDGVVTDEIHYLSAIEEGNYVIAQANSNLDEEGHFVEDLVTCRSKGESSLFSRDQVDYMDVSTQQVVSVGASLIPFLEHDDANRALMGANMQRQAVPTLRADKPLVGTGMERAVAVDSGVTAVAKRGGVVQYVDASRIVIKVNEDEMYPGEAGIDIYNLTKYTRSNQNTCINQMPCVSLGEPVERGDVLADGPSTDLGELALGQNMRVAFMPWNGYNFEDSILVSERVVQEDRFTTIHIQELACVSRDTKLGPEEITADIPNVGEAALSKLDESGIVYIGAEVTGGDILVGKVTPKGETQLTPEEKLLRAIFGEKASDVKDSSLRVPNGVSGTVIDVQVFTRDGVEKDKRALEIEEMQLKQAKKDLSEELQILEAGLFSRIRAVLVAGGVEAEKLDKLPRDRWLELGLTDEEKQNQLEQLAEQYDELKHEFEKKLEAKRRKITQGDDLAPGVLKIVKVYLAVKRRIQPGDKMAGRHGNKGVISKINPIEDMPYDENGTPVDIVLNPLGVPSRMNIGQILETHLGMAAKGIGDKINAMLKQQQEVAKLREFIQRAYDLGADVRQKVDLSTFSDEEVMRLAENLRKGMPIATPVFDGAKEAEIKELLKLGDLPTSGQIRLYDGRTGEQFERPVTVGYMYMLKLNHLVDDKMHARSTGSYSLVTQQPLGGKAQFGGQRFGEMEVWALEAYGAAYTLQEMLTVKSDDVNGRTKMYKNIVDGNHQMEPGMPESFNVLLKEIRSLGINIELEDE

With `CCN(CC)CCOc1cccc2oc3c4c(=O)c5c(O)c(C)c6c(c5c-3nc12)C(=O)[C@@](C)(O/C=C/[C@H](OC)[C@@H](C)[C@@H](OC(C)=O)[C@H](C)[C@H](O)[C@H](C)[C@@H](O)[C@@H](C)/C=C/C=C(/C)C(=O)N4)O6`, the half-maximal inhibitory concentration (IC50) was 1150 µM in assay [1], 35 µM in assay [2] and 0.057 µM in assay [3].

For `CO[C@H]1/C=C/O[C@@]2(C)Oc3c(C)c(O)c4c(=O)c(c5oc6cccc(OCCCCN7CCN(CCn8ccnc8)CC7)c6nc-5c4c3C2=O)NC(=O)/C(C)=C\C=C\[C@H](C)[C@H](O)[C@@H](C)[C@@H](O)[C@@H](C)[C@H](OC(C)=O)[C@@H]1C`, the 50% inhibitory concentration (IC50) in assay [1] was not below 2000 µM; in assay [2] it was 2 µM; in assay [3] it was 0.024 µM.

As to `CO[C@H]1/C=C/O[C@@]2(C)Oc3c(C)c(O)c4c(=O)c(c5oc6cccc(OCCCCN7CCN(C(=O)Cn8ccnc8)CC7)c6nc-5c4c3C2=O)NC(=O)/C(C)=C\C=C\[C@H](C)[C@H](O)[C@@H](C)[C@@H](O)[C@@H](C)[C@H](OC(C)=O)[C@@H]1C`, the 50% inhibitory concentration (IC50) in assay [1] came to 1580 µM; in assay [2], 41 µM; in assay [3], 0.021 µM.

Consider `CO[C@H]1/C=C/O[C@@]2(C)Oc3c(C)c(O)c4c(=O)c(c5oc6cc(N7CCN(CC(C)C)CC7)cc(O)c6nc-5c4c3C2=O)NC(=O)/C(C)=C\C=C\[C@H](C)[C@H](O)[C@@H](C)[C@@H](O)[C@@H](C)[C@H](OC(C)=O)[C@@H]1C` [RIFALAZIL], for which the IC50 in assay [1] was 299 µM; in assay [2], 204 µM; in assay [3], less than 0.01 µM.

As for `CO[C@H]1/C=C/O[C@@]2(C)Oc3c(C)c(O)c4c(O)c(c(/C=N/N5CCN(C)CC5)c(O)c4c3C2=O)NC(=O)/C(C)=C\C=C\[C@H](C)[C@H](O)[C@@H](C)[C@@H](O)[C@@H](C)[C@H](OC(C)=O)[C@@H]1C` [RIFAMPIN], the half-maximal inhibitory concentration (IC50) in assay [1] was determined as 1130 µM; in assay [4] it was 0.017 µM; in assay [2] it was 233 µM; in assay [3], 0.012 µM.
